Source: ChEMBL document CHEMBL1165982, “Induction of G(2)/M phase arrest and apoptosis by oridonin in human laryngeal carcinoma cells” (J Nat Prod, 2010)
Active and inactive are the calls of the source. No cut-off for these calls is given here.

Tests used:
HEp-2 [1] = assay: Induction of ROS generation in human Hep2 cells assessed as ratio of DCF-positive cells at 36 uM after 6 hrs relative to control; format: functional
Summary of the method: (§1)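 Cells exposed to 36 µM for 0, 3, 6, 12 or 24 h, then loaded with DCF-DA (10 mM as printed) for 15 min at 37 °C. Harvested, resuspended in PBS and read by flow cytometry (ex 480 nm, em 525 nm). Result given as % DCF-positive cells. n = 3.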

HEp-2 [2] = assay: Induction of apoptosis in human Hep2 cells assessed as decrease in cdc2 level at 36 uM after 24 hrs by Western blot analysis in presence of NAC; format: functional, cell-based
Summary of the method: (§2)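 Treatment: 36 µM for 0, 6, 12 or 24 h, alone or with 2.5 mM N-acetylcysteine or 500 U/mL catalase. Lysis 60 min at 4 °C in Hepes pH 7.4/1% Triton X-100 with phosphatase and protease inhibitors, spin 13000g. Lysates run on 12% SDS-PAGE, blotted to nitrocellulose, probed with polyclonal antibodies, HRP/DAB detection. Representative of ≥3 experiments.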

HEp-2 [3] = assay: Induction of apoptosis in human Hep2 cells assessed as increase in p21/WAF1 level at 36 uM from 6 to 24 hrs by Western blot analysis in presence of NAC; format: functional, cell-based; summary of the method: as §2
HEp-2 [4] = assay: Cytotoxicity against human Hep2 cells at 36 uM after 24 hrs by MTT assay; format: functional
Summary of the method: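 Cells seeded at 1.2 × 10^4 per well in 96-well plates, grown 24 h, then treated over 10.7–81 µM for 6, 12, 24, 36 or 48 h. Viability read by MTT. DMSO kept below 0.05%. IC50 taken at 24 h.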

HEp-2 [5] = assay: Induction of apoptosis in human Hep2 cells assessed as decrease in cdc2 level at 36 uM after 24 hrs by Western blot analysis; format: functional, cell-based; conditions: TDE = time-dependent effect; summary of the method: as §2
HEp-2 [6] = assay: Induction of apoptosis in human Hep2 cells assessed as caspase activated DNase level at 36 uM after 24 hrs by Western blot analysis in presence of CAT; format: functional, cell-based; summary of the method: as §2
HEp-2 [7] = assay: Induction of apoptosis in human Hep2 cells at 36 uM after 24 hrs by MTT assay in presence of Ac-LEHD-cmk caspase 9 inhibitor; format: functional, cell-based
Summary of the method: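 Pretreatment: HEp-2 (1.2 × 10^4/well, plated 24 h earlier) given caspase-9 inhibitor Ac-LEHD-cmk at 5, 10 or 20 µM for 1 h. Then 36 µM for 24 h. Inhibitory ratio by MTT, n = 3, mean ± SD.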

HEp-2 [8] = assay: Induction of apoptosis in human Hep2 cells assessed as increase in phospho-cdc25C (ser216) level at 36 uM from 6 to 24 hrs by Western blot analysis in presence of NAC; format: functional, cell-based; summary of the method: as §2
HEp-2 [9] = assay: Induction of apoptosis in human Hep2 cells assessed as accumulation in subG1 phase using PI staining at 36 uM after 24 hrs by flow cytometeric analysis in presence of N-acetyl-cysteine ROS scavenger; format: functional
Summary of the method: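 HEp-2 cells were pretreated 1 h with 2.5 mM N-acetylcysteine, then co-incubated with 36 µM for 24 h. They were then fixed in 70% ethanol (≥12 h, 4 °C) and stained on ice in the dark for 30 min with 50 µg/mL PI and 1 mg/mL RNase A. G2/M and subG1 fractions were read by flow cytometry, ≥10 000 cells counted. n = 3.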

HEp-2 [10] = assay: Induction of apoptosis in human Hep2 cells assessed as increase in pro-apoptotic Bax protein at 36 uM after 24 hrs by Western blot analysis in presence of NAC; format: functional, cell-based; summary of the method: as §2
HEp-2 [11] = assay: Induction of apoptosis in human Hep2 cells assessed as decrease in Bcl-2 at 36 uM after 24 hrs by Western blot analysis in presence of NAC; format: functional, cell-based; summary of the method: as §2
HEp-2 [12] = assay: Induction of apoptosis in human Hep2 cells assessed as decrease in Bcl-2 at 36 uM after 24 hrs by Western blot analysis in presence of CAT; format: functional, cell-based; summary of the method: as §2
HEp-2 [13] = assay: Induction of apoptosis in human Hep2 cells assessed as increase in cytochrome c at 36 uM after 12 hrs by Western blot analysis; format: functional, cell-based; summary of the method: as §2
HEp-2 [14] = assay: Induction of apoptosis in human Hep2 cells assessed as accumulation in subG1 phase using PI staining by flow cytometeric analysis; format: functional
Summary of the method: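 ATCC HEp-2 in RPMI-1640 with 10% FBS at 37 °C, 5% CO2, exposed to 36 µM for 0, 6, 12 or 24 h. 1 × 10^6 cells were fixed in 70% ethanol at 4 °C for at least 12 h, then stained on ice in the dark for 30 min with 50 µg/mL PI plus 1 mg/mL RNase A. Read by flow cytometry, ≥10 000 cells per sample. SubG1 counted as the apoptotic fraction. n = 3.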

HEp-2 [15] = assay: Induction of apoptosis in human Hep2 cells assessed as decrease in mitochondrial membrane potential using rhodamine 123 staining at 36 uM after 24 hrs by FACScan flow cytometry; format: functional; parameters: scale not given: the % may be the effect or the level left
Summary of the method: (§3)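 Membrane potential: HEp-2 exposed to 36 µM for 0–24 h, alone or with 2.5 mM N-acetylcysteine for 24 h. Cells collected into PBS with 1 µg/mL rhodamine-123, held 15 min at 37 °C, then read by flow cytometry for % rhodamine-123-bright cells. n = 3.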

HEp-2 [16] = assay: Induction of apoptosis in human Hep2 cells assessed as decrease in Bcl-2 at 36 uM after 12 hrs by Western blot analysis; format: functional, cell-based; conditions: in the assay text read “after 24 hrs” for “after 12 hrs”; summary of the method: as §2
HEp-2 [17] = assay: Induction of apoptosis in human Hep2 cells assessed as cleaved caspase 3 level at 36 uM after 24 hrs by Western blot analysis in presence of NAC; format: functional, cell-based; summary of the method: as §2
HEp-2 [18] = assay: Induction of ROS generation in human Hep2 cells assessed as ratio of DCF-positive cells at 36 uM after 24 hrs relative to control; format: functional; summary of the method: as §1
HEp-2 [19] = assay: Induction of apoptosis in human Hep2 cells at 36 uM after 24 hrs by MTT assay in presence of z-VAD-fmk pan-caspase inhibitor; format: functional, cell-based
Summary of the method: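 HEp-2 cells in RPMI-1640 with 10% FBS at 37 °C, 5% CO2, seeded at 1.2 × 10^4 cells/well and grown 24 h. Pretreated 1 h with z-DEVD-fmk (5 µM, line 1) or z-VAD-fmk (10 µM, line 2), then exposed to 36 µM agent for 24 h, with DMSO below 0.05%. Cell inhibitory ratio read by MTT; n = 3, mean ± SD.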

HEp-2 [20] = assay: Induction of apoptosis in human Hep2 cells assessed as cleaved caspase 3 level at 36 uM after 24 hrs by Western blot analysis in presence of CAT; format: functional, cell-based; summary of the method: as §2
HEp-2 [21] = assay: Induction of apoptosis in human Hep2 cells assessed as decrease in mitochondrial membrane potential using rhodamine 123 staining at 36 uM after 24 hrs by FACScan flow cytometry in presence of N-acetyl-cysteine ROS scavenger; format: functional; parameters: scale not given: the % may be the effect or the level left; summary of the method: as §3
HEp-2 [22] = assay: Induction of apoptosis in human Hep2 cells assessed as decrease in cyclin B level at 36 uM after 24 hrs by Western blot analysis in presence of NAC; format: functional, cell-based; summary of the method: as §2
HEp-2 [23] = assay: Induction of apoptosis in human Hep2 cells assessed as fragmented DNA using acridine orange staining at 36 uM after 24 hrs by microscopic analysis; format: functional, cell-based
HEp-2 [24] = assay: Induction of apoptosis in human Hep2 cells assessed as increase in phospho-cdc2 (Tyr15) level at 36 uM from 6 to 24 hrs by Western blot analysis; format: functional, cell-based; summary of the method: as §2
HEp-2 [25] = assay: Induction of ROS generation in human Hep2 cells assessed as ratio of DCF-positive cells at 36 uM after 12 hrs relative to control; format: functional; summary of the method: as §1
HEp-2 [26] = assay: Induction of apoptosis in human Hep2 cells assessed as pro-caspase 3 level at 36 uM by Western blot analysis; format: functional, cell-based; conditions: TDE = time-dependent effect; summary of the method: as §2

SMILES: C=C1C(=O)[C@]23[C@H](O)[C@H]1CC[C@H]2[C@@]12CO[C@]3(O)[C@@H](O)[C@@H]1C(C)(C)CC[C@@H]2O [ORIDONIN]
- Activity (HEp-2 [1]): 17.25%
- Activity (HEp-2 [2]): inactive
- Activity (HEp-2 [3]): inactive
- Activity (HEp-2 [4]): 50%
- Activity (HEp-2 [5]): tde
- Activity (HEp-2 [6]): inactive
- Activity (HEp-2 [7]): Active
- Activity (HEp-2 [8]): inactive
- Activity (HEp-2 [9]): 3.39%
- Activity (HEp-2 [10]): inactive
- Activity (HEp-2 [11]): inactive
- Activity (HEp-2 [12]): inactive
- Activity (HEp-2 [13]): Active
- Activity (HEp-2 [14]): 26.57%
- Activity (HEp-2 [15]): 58.6%
- Activity (HEp-2 [16]): Active
- Activity (HEp-2 [17]): inactive
- Activity (HEp-2 [18]): 24.86%
- Activity (HEp-2 [19]): inactive
- Activity (HEp-2 [20]): inactive
- Activity (HEp-2 [21]): 89.31%
- Activity (HEp-2 [22]): inactive
- Activity (HEp-2 [23]): Active
- Activity (HEp-2 [24]): Active
- Activity (HEp-2 [25]): 24.21%
- Activity (HEp-2 [26]): tde
